How the values were obtained:
Type in all cases: functional
Mus musculus = assay: Analgesic activity in mouse assessed as increase in paw withdrawal latency at 50 mg/kg after 120 mins by hot plate test (reference value: 6.07 +/- 0.057 secs)
Rattus norvegicus [1] = assay: Antiinflammatory activity in rat assessed as inhibition of carrageenan-induced paw oedema at 50 mg/kg after 60 mins relative to untreated control; conditions: 1 h
Procedure, shortened: (§1)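 Carrageenan-induced hind-paw oedema (Winter method). The text names both rats and mice. Test agents dosed at 100 mg/kg body weight, reference at 50 mg/kg body weight. Paw thickness measured in mm at 60 and 180 min after carrageenan injection. Percent oedema inhibition calculated against the saline control group. Six animals per group, mean ± SD. One-way ANOVA with Newman-Keuls test.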

Rattus norvegicus [2] = assay: Antiinflammatory activity in rat assessed as inhibition of carrageenan-induced paw oedema at 50 mg/kg after 180 mins relative to untreated control; conditions: 3 h; procedure, shortened: as §1

CC(C)=CCN1CC[C@]2(C)c3cc(O)ccc3C[C@H]1[C@H]2C [(+)-PENTAZOCINE]
Time (Mus musculus): 14.1 s

O=C(O)Cc1ccccc1Nc1c(Cl)cccc1Cl [DICLOFENAC]
inhibition in vivo at 50 mg/kg (Rattus norvegicus [1]): 44.5%
inhibition in vivo at 50 mg/kg (Rattus norvegicus [2]): 45.8%

Reference: ChEMBL document CHEMBL2331523, “Regioselective synthesis of isoxazole-mercaptobenzimidazole hybrids and their in vivo analgesic and anti-inflammatory activity studies” (2013)
